This is a sample that favours compounds with a hit; in the whole collection about 1.8% have one here.
Wee1 degr inh – Wee1 degradation inhibitors, primary screen, cell-based, HeLa, Wee1K328M-luciferase, luminescence | reporter increase, % at 5 µM | 220,000 tested, 1.2% active | Wee1-like protein kinase (Homo sapiens), P30291 | HeLa Luc-Wee1K328M stability; 100% = proteasome inhibitor MG132 effect;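 active = activation above the mean of all tested compounds plus 3 SD, set per screening run, cut at about 8.8% in these data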;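 also: cells exposed to compound for 20 h before luminescence read; 0% = DMSO alone and 100% = MG132 at 30 µM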
FXIIa inh – human FXIIa protease inhibitors, primary screen, biochemical, 1536-well. inhibition, % at 5 µM. purified FXIIa, Boc-QGR-AMC fluorogenic substrate, 2 h. 220,000 tested, 0.3% active. Coagulation factor XII (Homo sapiens), P00748. AID 800, 2007; in the data active = inhibition above about 40%;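 also: 0% = enzyme with no compound and 100% = blank without enzyme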
thrombin 1536 – human alpha-thrombin inhibitors, primary screen, counter-screen for coagulation protease inhibitor project, biochemical, 1536-well, fluorogenic AMC substrate; AID 1046, 2008; 220,000 tested, 0.26% active; Boc-VPR-AMC fluorogenic substrate cleavage; inhibition, % at 5 µM;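 active = inhibition at or above 40%; inactive = inhibition below 40%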;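 also: 0% = enzyme with no compound and 100% = wells without enzyme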
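Material: Human alpha-thrombin protein | Buffer or medium: pH 7.5 Tris-saline with Tween 20 | Reagent: Boc-VPR-AMC substrate, 15 µM final | Schedule: Reaction at ambient temperature | Detection: AMC fluorescence at 355 nm excitation and 460 nm emission | Evaluation: Percent inhibition scaled between no-compound controls and no-enzyme blanks | Controls: no-compound enzyme wells and no-enzyme blanks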
hK5 inh – human KLK5 protease inhibitors, primary screen, biochemical, 1536-well; Kallikrein-5 (Homo sapiens), Q9Y337; recombinant hK5, fluorogenic AMC substrate cleavage; inhibition, % at 5 µM; 210,000 tested, 0.59% active; AID 873, 2007;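 active = inhibition of 40% or more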;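 also: 0% = enzyme controls without compound and 100% = no-enzyme blanks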
FXIa inh – human FXIa protease inhibitors, primary screen, biochemical, 1536-well | Coagulation factor XI (Homo sapiens), P03951 | purified FXIa, Boc-Glu-Ala-Arg-AMC fluorogenic substrate | inhibition, % at 5 µM | 220,000 tested, 0.14% active | AID 798, 2007;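 active = inhibition of at least 40%; inactive = inhibition below 40%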;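 also: fluorescence of freed AMC excited at 355 nm; 0% = enzyme without compound and 100% = no enzyme blank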
Target sequence (P03951 19-387 limits assumed): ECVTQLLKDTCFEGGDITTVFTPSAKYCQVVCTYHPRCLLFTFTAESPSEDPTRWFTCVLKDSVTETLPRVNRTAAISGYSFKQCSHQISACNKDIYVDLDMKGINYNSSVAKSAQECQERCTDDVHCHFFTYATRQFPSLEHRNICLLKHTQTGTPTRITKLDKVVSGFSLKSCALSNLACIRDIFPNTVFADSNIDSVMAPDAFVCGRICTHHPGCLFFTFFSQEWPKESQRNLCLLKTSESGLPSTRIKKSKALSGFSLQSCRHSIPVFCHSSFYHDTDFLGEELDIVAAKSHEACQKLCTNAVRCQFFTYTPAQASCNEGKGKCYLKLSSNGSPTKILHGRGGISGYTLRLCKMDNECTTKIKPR
Target sequence (P03951 388-625 limits assumed): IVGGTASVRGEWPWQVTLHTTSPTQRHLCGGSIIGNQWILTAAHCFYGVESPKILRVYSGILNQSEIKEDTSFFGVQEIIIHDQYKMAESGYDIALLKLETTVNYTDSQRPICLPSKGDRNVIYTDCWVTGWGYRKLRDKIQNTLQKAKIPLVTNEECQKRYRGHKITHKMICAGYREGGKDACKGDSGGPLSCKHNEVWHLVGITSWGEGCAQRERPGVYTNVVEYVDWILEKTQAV
Platelet DG rel – inhibitors of platelet dense granule secretion, primary screen, cell-based, MLPCN, human platelets; inhibition, %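 (compounds screened at 7.5 µM in platelet-rich plasma)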; 300,000 tested, 0.22% active; human platelet-rich plasma, SFLLRN dense granule ATP release, luminescence;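 active = mean replicate score, as percent of positive control, at or above 50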
Wee1 stab conf – Wee1 degradation inhibitors, confirmation, cell-based, HeLa, Wee1K328M-luciferase, luminescence, triplicate. shares compounds with Wee1 degr inh. HeLa Luc-Wee1K328M degradation; vehicle 0%, proteasome-blocked wells 100%. activation, % at 5 µM. 1,100 tested, 4% active. AID 1410, 2008; in the data active = activation above about 8.9%
Starred values were filed as active, the others as inactive; nt = no result given.

SMILES	Wee1 degr inh	FXIIa inh	thrombin 1536	hK5 inh	FXIa inh	Platelet DG rel	Wee1 stab conf
COc1cccc(-c2nc(-c3ccccn3)no2)c1OC	-0.8	1.0	-8.4	-0.5	3.8	-0.2	nt
CCCCS(=O)(=O)/C=C\C=C/S(=O)(=O)CCCC	18.7*	10.2	-6.5	-14.4	-3.4	23.5	12.1*
Cc1cc(N/N=C/c2ccc(F)cc2)nc(NCc2ccccc2)n1	12.4*	2.5	-1.6	0.9	0.5	5.2	-5.8
CC(=O)c1cccc(NC(=O)C2CC(c3ccc(F)cc3)=NO2)c1 (stereo not drawn)	25.5*	-5.4	6.8	-9.8	-1.2	5.3	-3.4
O=C(O)CC/C(=N/NC(=O)CNC(=O)c1ccc2c(c1)OCCO2)c1ccccc1	nt	nt	nt	nt	nt	-24.4	nt
CC(C)c1cc(=O)n2c(nc3ccccc32)[nH]1	nt	nt	nt	nt	nt	-8.6	nt
O=C(c1cc(=O)[nH]c2ccccc12)N1CCN(c2ccc([N+](=O)[O-])cc2)CC1	58.9*	6.3	0.0	5.2	10.4	-3.1	-2.9
COc1cccc(-c2cc(C(=O)NC3CCCC3)no2)c1	14.6*	3.8	0.1	-23.8	-10.5	-3.4	2.7
Cc1cccc(N2CCN(C(=O)CCCSc3nc4ccccc4[nH]3)CC2)c1C	-2.4	21.5	2.6	3.0	8.0	-6.1	nt
COc1ccc(-n2cc(CNCC3CC(=O)N(C4CC4)C3)c(-c3ccccc3Cl)n2)cc1 (stereo not drawn)	-0.4	14.3	1.3	3.4	0.1	4.2	nt
Cc1cc(C)n2nc(C(=O)Nc3cccc(S(=O)(=O)N4CCCC4)c3)nc2n1	0.8	8.9	-3.4	-3.5	-1.2	3.6	nt
Cc1nc(NC2=NCN(CCc3ccccc3)CN2)nc2c(C)cccc12	-0.3	nt	nt	nt	nt	nt	nt
CC(C)CCNC(=O)c1cc(-c2ccncc2)nc2ccc(S(=O)(=O)N3CCOCC3)cc12	11.1*	13.8	-2.2	-8.7	4.8	-4.2	1.5
CN1/C(=C\C(=O)c2cccnc2)Sc2ccccc21	13.4*	7.8	-9.8	3.8	-0.9	14.0	4.8
O=C(Nc1nnc(-c2ccncc2)o1)c1ccccc1	22.0*	6.8	0.8	2.5	0.6	-38.1	1.8
CCCNC(=O)CCn1c(=S)oc2ccccc21	1.4	9.3	-4.3	-1.1	-1.3	3.3	nt
O=C(O)CCn1cc(/C=C2\SC(=S)NC2=O)c(-c2ccccc2)n1	13.3*	21.6	7.8	26.1	13.6	10.8	0.5
CC(C)(C)c1ccc(C(=O)Nc2ccc(F)cc2)s1	12.1*	13.1	7.6	9.7	2.0	14.0	7.1
COC(=O)c1ccc(NC(=O)CSc2ccccc2)cc1	0.6	11.4	0.3	-19.2	4.2	-10.3	nt
CC1(c2nnc(Cc3ccccc3)o2)CC(c2cccc(F)c2)=NO1 (stereo not drawn)	nt	nt	nt	nt	nt	-2.5	nt
COc1ccc(NC(=S)Nc2ccccc2C(F)(F)F)cc1	17.1*	5.1	4.6	-7.5	-3.6	5.1	1.3
Cc1nnc(SCC(=O)Nc2ccccc2F)n1-c1ccc(F)cc1	nt	nt	nt	nt	nt	3.0	nt
CCN1CC(CNCc2cn(-c3ccc(OC)cc3)nc2-c2ccccc2Cl)CC1=O (stereo not drawn)	23.8*	4.7	1.4	nt	-2.7	-2.1	0.8
CC(C)C(C(=O)NCC1CCCO1)N(Cc1ccccc1)C(=O)CNS(=O)(=O)c1ccccc1 (stereo not drawn)	nt	nt	nt	nt	nt	3.5	nt
Clc1cccc(Cl)c1-c1nnc2cccc(Cl)n12	11.9*	15.4	3.3	-10.9	7.4	-2.6	-0.9
SMILES	Wee1 degr inh	FXIIa inh	thrombin 1536	hK5 inh	FXIa inh	Platelet DG rel	Wee1 stab conf
COCCn1c(=O)[nH]c2cc(C(=O)NCCN3CCN(c4ccc(OC)cc4)CC3)ccc2c1=O	-2.4	-3.4	1.7	-23.0	0.7	2.5	nt
N/C(=N\OC(=O)c1ccc2ccccc2c1)c1ccncc1	4.4	19.9	2.1	29.3	26.2	-4.5	nt
COC(=O)c1ccc(NC(=O)CSc2ccccn2)cc1	15.0*	3.2	-4.7	-4.4	0.9	2.6	0.5
Cc1cc(OCC(O)CN2CCN(c3ccccn3)CC2)cc(C)c1Cl (stereo not drawn)	nt	nt	nt	nt	nt	-1.5	nt
FC(F)(F)c1nc2ccccc2n2c(-c3c(Cl)cccc3Cl)nnc12	-2.4	12.2	3.7	-9.2	8.5	7.5	nt
Cc1ccccc1-n1cnnc1SCC(=O)Nc1cccnc1Cl	15.1*	9.6	-16.8	1.5	-3.0	-8.2	-0.4
Cc1ccsc1/C=C1/CN(C)Cc2c1nc1ccccc1c2C(=O)O	11.1*	3.4	-3.4	-2.4	8.0	-0.6	-0.7
COc1ccc(/C=N/Nc2nc(-c3cccnc3)nc3ccccc23)cc1OC	-4.9	1.5	-3.4	-1.0	-1.1	7.2	nt
COC(=O)c1ccc(NC(=O)CSc2nnc(C(C)NC(=O)c3ccccc3Cl)n2C)cc1 (stereo not drawn)	21.8*	8.6	-6.2	4.6	-4.5	1.7	0.0
CC(NC(=O)C1CCN(S(=O)(=O)N2CCCCCC2)CC1)c1ccccc1 (stereo not drawn)	1.8	0.0	-2.7	-2.0	1.6	-11.9	nt
C/C=C/C=C/C(=O)Nc1nccs1	11.4*	16.0	2.5	-1.7	11.9	-8.6	1.8
CCCCN1C(=O)NC(NC(=O)C2CC2)(C(F)(F)F)C1=O (stereo not drawn)	5.5	8.0	-0.1	-2.1	-0.5	2.5	nt
O=S(=O)(c1cccc2nsnc12)N1CCN(C/C=C/c2ccccc2)CC1	11.4*	-6.2	-2.2	-2.2	-8.9	0.8	1.1
CC(C)CNC(=O)CN(C1CCCCC1)S(=O)(=O)c1ccccc1	11.4*	-1.0	-2.8	-8.2	-9.9	-2.5	-0.8
COc1cc(/C=N/O)ccc1OCc1ccc(C(=O)O)cc1	-4.2	8.4	-2.6	-26.8	9.7	7.1	nt
O=C1OCC2=C1C(c1ccc(Cl)cc1)CC(=O)N2c1ccc(F)cc1 (stereo not drawn)	13.6*	2.6	0.9	-3.0	4.0	-0.3	1.8
O=C1C2CC=CCC2C(=O)N1Cc1nnc(-c2ccccc2Br)o1 (stereo not drawn)	-0.1	1.5	-2.2	2.9	-5.0	1.5	nt
Cc1ccccc1OCC(=O)OCn1nnc2ccccc2c1=O	12.5*	1.0	-11.6	-2.4	0.4	-2.0	0.4
CCn1c(SCC(=O)N2CCOCC2)nc(O)cc1=O	0.6	17.6	1.6	-4.7	6.7	2.2	nt
CC1=C(C(=O)OCC(C)C)[C@]23C(=O)c4ccccc4[C@@]2(O1)OC(N)=C3C#N	0.8	9.1	1.3	-5.3	0.6	3.2	nt
O=C(O)/C=C/c1cccc(NC(=O)c2ccc(Cl)cc2)c1	-2.0	10.7	-5.6	4.6	1.1	15.5	nt

Screening results from PubChem.
